Results: PubChem BioAssay AID602213 (Southern Research Specialized Biocontainment Screening …, 2012)
Active and inactive are the calls of the source.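 The calls were made as follows: active = inhibition of 30% or more at any tested concentration; inactive = the rest.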

What follows are molecules tested against M1-family alanyl aminopeptidase PfA-M1 (Plasmodium falciparum 3D7) (assay: inhibition of malaria M1 alanyl aminopeptidase – biochemical, QFRET, H-Leu-NHMec substrate, set 2, dose response (AID 602213)). Settings: recombinant PfM1AAP, H-Leu-NHMec fluorogenic cleavage.
In short: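 Material: Purified recombinant PfM1AAP, an M1-family alanyl aminopeptidase of Plasmodium falciparum | Technique: Fluorescence at 370/460 nm | Times: 90 min reaction at room temperature | Medium: Tris buffer pH 7.5, CoCl2, 2% DMSO | Compound dosing: 10 concentrations, 0.2–100 µM, 1:2 steps | Also added: H-Leu-NHMec fluorogenic peptide substrate, 0.1 mM final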

| IC50 | SMILES |
| --- | --- |
| 1.54 µM | O=C(NCc1ccc2c(c1)OCO2)C1CCN(S(=O)(=O)c2ccc(Br)s2)CC1 |
| 2.26 µM | O=C(NCc1ccccc1)C1CCN(S(=O)(=O)c2ccc(Br)s2)CC1 |
| 5.05 µM | O=C(NCc1ccc(F)cc1)C1CCN(S(=O)(=O)c2ccc(Br)s2)CC1 |
| 14.6 µM | O=C(NCc1ccc(Cl)cc1)C1CCN(S(=O)(=O)c2ccc(Br)s2)CC1 |

Same assay, conditions: recombinant PfM1AAP, H-Leu-NHMec fluorogenic cleavage; at 100 µM (top of the series)

| inhibition | SMILES |
| --- | --- |
| inactive | CC[C@H](C)[C@H](NS(=O)(=O)c1ccc(Br)s1)C(=O)NCc1ccc(Cl)cc1 |
| inactive | CC[C@H](C)[C@H](NC(=O)c1ccc(C(C)(C)C)cc1)C(=O)NCc1ccc(Cl)cc1 |
| inactive | CC[C@H](C)[C@H](NS(=O)(=O)c1ccc(Br)s1)C(=O)NCc1ccc2c(c1)OCO2 |
| inactive | CC[C@H](C)[C@H](NC(=O)c1ccc(C(C)(C)C)cc1)C(=O)NCc1ccc2c(c1)OCO2 |
